Key:
[1] = tested on: PHDVC5HCHNSD1; assay: NMR titration; type: binding, murine; settings: for average CSP value <CSP>: 15N HSQC of PHDVC5HCHNSD1 (0.2 mM), up to 12 molar excess of peptide, 295 K, pH 6.3; for interaction strength: fast exchange regime; for interaction strength / affinity: up to 12 molar excess; for affinity: no saturation
Outline: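 15N-labelled PHDvC5HCH domain was expressed in E. coli BL21(DE3) in 15NH4Cl minimal medium with 1 mM IPTG at 28°C overnight. Protein at 0.2–0.3 mM, quantified by UV (ε 12490 M⁻¹cm⁻¹), was in 20 mM sodium phosphate pH 6.3, 0.15 M NaCl, 2 mM DTT, 50 μM ZnCl₂. Peptide (>98% pure, 15 mM stock, dry-weight quantified) was added stepwise; 2D 15N-HSQC was acquired per point. CSP = [(ΔδHN² + ΔδN²/25)/2]^½.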

[2] = tested on: PHDVC5HCHNSD1; settings: biotinylated peptides, 21 aminoacids long; cited from earlier work

Molecule: NCCCC[C@H](N)C(=O)O [Lysine]
- amide chemical shifts induced ([1]; NMR titration, up to 300 mM of Lysine): induced amide chemical shifts in the same region

Molecule: H3K4me3_1–21: Synthetic histone H3 peptide, K4me3
- binding in vitro [2]: binds
- average CSP value <CSP> [1]: ~0.02 ppm
- interaction strength ([1]; NMR titration): extremely weak interactions
- affinity ([1]; NMR titration): affinities in the high mM range

Molecule: H3K9me3_1–21: Synthetic histone H3 peptide, K9me3
- binding in vitro [2]: binds
- average CSP value <CSP> [1]: ~0.02 ppm
- interaction strength ([1]; NMR titration): extremely weak interactions
- affinity ([1]; NMR titration): affinities in the high mM range

Molecule: H3_1–21: Synthetic histone H3 peptide
- average CSP value <CSP> [1]: ~0.02 ppm
- interaction strength ([1]; NMR titration): extremely weak interactions
- affinity ([1]; NMR titration): affinities in the high mM range

Reference: PMC4838375 (Nucleic Acids Research, 2016)
